Experimental data gathered from unrelated publications.
Compare with care: the assays were run in different laboratories.
Matrix: Caco-2

Compound	tested at	time	pH	efflux ratio
CC(C)NCC(O)COc1cccc2ccccc12 (stereo not drawn)	10 µM	2 h	pH 7.4	0.47
C[C@H]1O[C@@H](O[C@H]2[C@@H](O)C[C@H](O[C@H]3[C@@H](O)C[C@H](O[C@H]4CC[C@@]5(C)[C@H](CC[C@@H]6[C@@H]5C[C@@H](O)[C@]5(C)[C@@H](C7=CC(=O)OC7)CC[C@]65O)C4)O[C@@H]3C)O[C@@H]2C)C[C@H](O)[C@@H]1O	–	–	–	643
CNC(=C[N+](=O)[O-])NCCSCc1ccc(CN(C)C)o1	–	–	–	5
CO[C@@H](C[C@H]1C(C)=CC[C@@H]2[C@]3(C)C[C@H](O[C@@H]4O[C@@H](C)[C@H](OC(=O)c5cccc(O)c5)[C@@H](O[C@@H]5O[C@H](CO)[C@@H](O)[C@H](O)[C@H]5NC(C)=O)[C@H]4O)[C@@H](O)C(C)(C)[C@H]3CC[C@]21C)[C@H](N)C(=O)O.O=C(O)C(F)(F)F	5 µM	1 h	–	4.6
Nc1nc2c(ncn2COCCO)c(=O)[nH]1	10 µM	2 h	pH 7.4	9.42
CCOC(=O)[C@@]12C[C@@H]1[C@@H](n1ccc3c(NC)nc(C#Cc4ccc(Cl)s4)nc31)[C@H](O)[C@@H]2O	10 µM	2 h	pH 7.4	15.6
Cn1c(=O)c2c(nc(S)n2C)n(C)c1=O	10 µM	2 h	–	3.3
C[C@H]1O[C@@H](O[C@H]2[C@@H](O)C[C@H](O[C@H]3[C@@H](O)C[C@H](O[C@H]4CC[C@@]5(C)[C@H](CC[C@@H]6[C@@H]5C[C@@H](O)[C@]5(C)[C@@H](C7=CC(=O)OC7)CC[C@]65O)C4)O[C@@H]3C)O[C@@H]2C)C[C@H](O)[C@@H]1O	10 µM	2 h	pH 7.4	87.9
CC(C)NCC(O)COc1cccc2ccccc12 (stereo not drawn)	5 µM	1 h	–	0.8
